The values below come from ChEMBL document CHEMBL1138216, “Design and synthesis of novel derivatives of the muscarinic agonist tetra(ethylene glycol)(3-methoxy-1,2,5-thiadiazol-4-yl) [3-(1-methyl-1,2,5,6-tetrahydropyrid-3-yl)-1,2,5-thiadiazol-4-yl] ether (CDD-0304): effects of structural modifications on the binding and activity at muscarinic receptor …” (J Med Chem, 2006).

For test [1], the target named is T1, Muscarinic acetylcholine receptor M1 (Homo sapiens, UniProt P11229).
T1 sequence (P11229 whole entry): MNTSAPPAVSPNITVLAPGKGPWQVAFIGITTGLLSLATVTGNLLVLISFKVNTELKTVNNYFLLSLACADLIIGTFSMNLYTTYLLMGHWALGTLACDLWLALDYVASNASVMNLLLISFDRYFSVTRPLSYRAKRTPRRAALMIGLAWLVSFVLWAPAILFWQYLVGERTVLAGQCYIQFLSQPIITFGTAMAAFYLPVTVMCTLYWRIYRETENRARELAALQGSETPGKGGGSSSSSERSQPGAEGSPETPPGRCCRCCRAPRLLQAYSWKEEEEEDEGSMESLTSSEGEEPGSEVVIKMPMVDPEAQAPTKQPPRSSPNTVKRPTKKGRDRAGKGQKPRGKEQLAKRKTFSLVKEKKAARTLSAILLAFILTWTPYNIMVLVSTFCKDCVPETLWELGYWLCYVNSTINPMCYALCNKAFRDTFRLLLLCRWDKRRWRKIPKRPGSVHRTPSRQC
The test is described as follows: Inhibition of [3H](R)-QNB binding to human M1 receptor expressed in A9 L cells. It counts as cell-based, A9L.

The target of test [2] is T2, Muscarinic acetylcholine receptor M3 (Homo sapiens, UniProt P20309). Description: Agonist activity at human M3 receptor expressed in A9 L cells assessed as stimulation of phosphoinositide hydrolysis relative to carbachol. It counts as functional, cell-based. The note with it: L929. In a few lines:
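A9 L cells stably expressing the receptor, seeded 24 h, labelled overnight with 10 µCi/mL [3H]inositol in inositol-free DMEM; ligands in HBSS with 10 mM LiCl, 20 mM HEPES, 37 °C, 1 h; formic acid extraction, inositol phosphates counted by SPA beads.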
Target sequence in this assay (P20309 whole entry, looked up): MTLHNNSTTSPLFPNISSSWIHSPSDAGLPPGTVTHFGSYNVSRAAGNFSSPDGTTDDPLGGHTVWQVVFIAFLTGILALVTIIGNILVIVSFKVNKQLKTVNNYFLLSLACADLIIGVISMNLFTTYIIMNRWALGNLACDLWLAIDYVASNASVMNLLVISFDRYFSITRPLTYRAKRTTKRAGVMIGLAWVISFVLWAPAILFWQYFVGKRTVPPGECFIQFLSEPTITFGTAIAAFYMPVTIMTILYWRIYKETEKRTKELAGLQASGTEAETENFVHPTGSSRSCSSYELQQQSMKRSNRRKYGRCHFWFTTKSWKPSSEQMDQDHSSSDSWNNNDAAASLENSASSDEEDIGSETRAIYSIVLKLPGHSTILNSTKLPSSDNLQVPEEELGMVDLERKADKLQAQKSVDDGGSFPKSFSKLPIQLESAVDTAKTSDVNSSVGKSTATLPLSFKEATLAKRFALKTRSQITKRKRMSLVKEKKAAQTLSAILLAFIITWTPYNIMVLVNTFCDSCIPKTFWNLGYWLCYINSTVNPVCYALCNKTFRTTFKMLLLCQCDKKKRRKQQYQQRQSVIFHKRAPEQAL

Test [3] concerns the target Muscarinic acetylcholine receptor M1 (Homo sapiens, UniProt P11229, Q185E). Format: functional, cell-based, L929.
In test [4] the target is T3, Muscarinic acetylcholine receptor M2 (Homo sapiens) (UniProt P08172).
T3 sequence (whole entry): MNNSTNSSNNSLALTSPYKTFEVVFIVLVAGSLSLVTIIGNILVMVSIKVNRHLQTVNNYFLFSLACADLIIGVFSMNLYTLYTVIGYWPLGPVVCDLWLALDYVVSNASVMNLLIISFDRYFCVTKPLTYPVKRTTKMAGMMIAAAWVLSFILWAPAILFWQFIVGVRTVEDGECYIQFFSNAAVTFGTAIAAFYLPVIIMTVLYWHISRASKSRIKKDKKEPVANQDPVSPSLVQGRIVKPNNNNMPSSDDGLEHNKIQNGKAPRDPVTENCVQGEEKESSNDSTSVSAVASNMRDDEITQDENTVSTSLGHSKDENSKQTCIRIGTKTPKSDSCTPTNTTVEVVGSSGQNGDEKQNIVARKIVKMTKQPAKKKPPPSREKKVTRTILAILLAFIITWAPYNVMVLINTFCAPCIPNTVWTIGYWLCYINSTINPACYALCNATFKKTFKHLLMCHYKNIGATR
The test is described as follows: Activity at human M2 receptor assessed as inhibition of forskolin-stimulated cAMP accumulation relative to carbachol. It counts as functional.

In test [5] the target is T4, Muscarinic acetylcholine receptor M4 (Homo sapiens, UniProt P08173).
T4 sequence (P08173 whole entry): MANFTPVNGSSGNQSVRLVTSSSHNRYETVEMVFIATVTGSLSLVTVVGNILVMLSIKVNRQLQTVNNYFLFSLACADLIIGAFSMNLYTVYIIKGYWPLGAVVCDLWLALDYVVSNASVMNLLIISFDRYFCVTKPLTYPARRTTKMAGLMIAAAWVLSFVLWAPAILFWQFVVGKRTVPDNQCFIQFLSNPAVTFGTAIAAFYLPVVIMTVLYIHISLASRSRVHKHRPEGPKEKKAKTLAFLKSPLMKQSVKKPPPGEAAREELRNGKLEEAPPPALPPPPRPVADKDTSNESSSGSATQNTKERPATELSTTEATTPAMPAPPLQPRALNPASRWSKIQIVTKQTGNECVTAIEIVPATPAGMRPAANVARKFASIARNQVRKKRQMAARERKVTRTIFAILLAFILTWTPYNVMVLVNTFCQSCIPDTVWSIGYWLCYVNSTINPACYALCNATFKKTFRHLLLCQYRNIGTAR
The test is described as follows: Activity at human M4 receptor assessed as inhibition of forskolin-stimulated cAMP accumulation. Format: functional.

Test [6] has as its target T5, Muscarinic acetylcholine receptor M1/M5 chimeric protein (Homo sapiens, UniProt P08912+P11229).
T5 sequence (P11229 whole entry): T1 sequence (P11229 whole entry)
T5 sequence (P08912 whole entry): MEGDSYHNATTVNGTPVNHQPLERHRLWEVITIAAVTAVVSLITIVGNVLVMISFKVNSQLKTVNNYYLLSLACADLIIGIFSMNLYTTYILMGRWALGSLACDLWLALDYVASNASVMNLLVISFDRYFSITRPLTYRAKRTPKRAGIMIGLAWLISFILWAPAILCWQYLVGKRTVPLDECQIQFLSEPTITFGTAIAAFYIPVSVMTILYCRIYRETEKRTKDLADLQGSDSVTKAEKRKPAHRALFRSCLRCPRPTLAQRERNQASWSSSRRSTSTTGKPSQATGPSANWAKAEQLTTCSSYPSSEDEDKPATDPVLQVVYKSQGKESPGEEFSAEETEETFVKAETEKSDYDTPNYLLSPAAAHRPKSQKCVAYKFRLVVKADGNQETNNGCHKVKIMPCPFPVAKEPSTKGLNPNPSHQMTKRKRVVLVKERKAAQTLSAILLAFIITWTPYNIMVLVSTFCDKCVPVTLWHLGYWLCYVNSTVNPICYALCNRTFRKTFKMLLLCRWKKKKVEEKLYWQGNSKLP
Description: Inhibition of [3H](R)-QNB binding to human M1/M5(o2) chimeric receptor expressed in A9 L cells. Format: cell-based, A9L.

Test [7] concerns the target T5, Muscarinic acetylcholine receptor M1/M5 chimeric protein. Description: Inhibition of [3H](R)-QNB binding to human M1/M5(o2o3) chimeric receptor expressed in A9 L cells. Format: cell-based, A9L.
Test [8] shares this target. Description: Agonist activity at human M1/M5(o2) chimeric receptor expressed in A9 L cells assessed as stimulation of phosphoinositide hydrolysis. Format: functional, cell-based, L929.
The target is the same in test [9]. Description: Agonist activity at human M1/M5(o3) chimeric receptor expressed in A9 L cells assessed as stimulation of phosphoinositide hydrolysis. It counts as functional, cell-based, L929.
Test [10] deals with Rattus norvegicus. The test is described as follows: Antipsychotic activity in Sprague-Dawley rat assessed as ability to reverse apomorphine effect on prepulse inhibition of the startle response at 1 mg/kg, sc. It counts as functional, organism-based. On the set-up: dose 1 mg/kg. In outline:
(§1)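 Male Sprague-Dawley rats, 250-300 g, habituated a day before. Drug in water or saline sc (1 mL/kg) 25 min, apomorphine 1.0 mg/kg 5 min pre-test; muscarinic agonists 0.1-3 mg/kg. Session of 15 each pulse-alone (120 dB, 100 ms) and pulse preceded 200 ms by 20 ms prepulse 12 dB above 70 dB background; 12 rats/group; %PPI calculated.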

The test system of test [11] is Rattus norvegicus. Description: Antipsychotic activity in Sprague-Dawley rat assessed as ability to reverse apomorphine effect on prepulse inhibition of the startle response at 3 mg/kg, sc. Format: functional, organism-based. On the set-up: dose 3 mg/kg. In a few lines: as §1
The target in test [12] is T2, Muscarinic acetylcholine receptor M3. The test is described as follows: Agonist activity at human M3 receptor expressed in A9 L cells assessed as stimulation of phosphoinositide hydrolysis. Format: functional, cell-based, L929.
Target sequence in this assay (P20309 whole entry): as the sequence (P20309 whole entry, looked up) above
Test [13] concerns Rattus norvegicus. Description: Antipsychotic activity in sc dosed Sprague-Dawley rat assessed as ability to reverse apomorphine effect on prepulse inhibition of the startle response. Format: functional, organism-based. In a few lines: as §1

pEC50, pIC50, pKi: −log10 of the molar value. Active and inactive are the calls of the source. The rule behind the calls is not given here.

Chain of Muscarinic acetylcholine receptor M1 (Homo sapiens, UniProt P11229, Q185E) (P11229 whole entry Q185E): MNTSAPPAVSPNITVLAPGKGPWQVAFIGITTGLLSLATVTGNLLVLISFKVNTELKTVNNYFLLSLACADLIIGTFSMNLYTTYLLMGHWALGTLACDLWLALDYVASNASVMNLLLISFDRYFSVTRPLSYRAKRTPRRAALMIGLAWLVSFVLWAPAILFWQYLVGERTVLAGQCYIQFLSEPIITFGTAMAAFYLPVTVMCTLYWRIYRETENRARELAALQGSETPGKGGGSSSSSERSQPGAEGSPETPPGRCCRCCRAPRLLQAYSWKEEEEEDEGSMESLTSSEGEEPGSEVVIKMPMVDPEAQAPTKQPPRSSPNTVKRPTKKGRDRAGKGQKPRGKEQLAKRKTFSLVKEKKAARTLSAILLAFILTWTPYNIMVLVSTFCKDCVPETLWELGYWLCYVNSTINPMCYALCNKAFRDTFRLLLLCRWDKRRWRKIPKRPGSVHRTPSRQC

Turning to `COc1nsnc1OCCOCCOCCOCCOc1nsnc1C1=CCCN(C)C1`, the figures for the pKi in [1], in test [6] and in [7] were 7.30, 6.70 and 6.50, respectively. In addition, in test [2], the outcome was inactive. In addition, the negative logarithm of the EC50 (pEC50) was 6.60 in test [3], 7.10 in test [8] and 7.00 in [9]. For the same compound, the Imax in [4] came to 120%. Moreover, the pIC50 in [5] is 7.90. The outcome in the test with Rattus norvegicus [10] and in the test with Rattus norvegicus [11] was Active.

As to `CCCCCCOc1nsnc1C1=CCCN(C)C1` [XANOMELINE], the pEC50 in test [12] was 4.60. For the same compound, the Smax in test [2] came to 80%. The outcome (in [4]; with Rattus norvegicus [13]) was inactive.
